This is a sample that favours compounds with a hit; in the whole collection about 2.2% have one here.
FN deposit inh = inhibitors of fibronectin matrix deposition, primary screen, AH1F cells, Alexa488-fibronectin fluorescence, plate reader; AH1F fibroblasts, overnight; inhibition, % at 12.6 µM; 350,000 tested, 0.086% active;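 active means mean inhibition across replicates of 30% or more, regardless of how many single replicates reach that level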;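 further: positive control wells lacked labelled fibronectin entirely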
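Assay system: AH1F fibroblasts assembling fluorescent fibronectin matrix; Amount: 10000 AH1F cells per well; Buffer or medium: DMEM, 2% serum; Probe or stimulus: Alexa488-fibronectin, 24 nM final in well; Doses: single compound dose, delivered by pin transfer; Incubation: 1 h adhesion, overnight exposure; Measured by: fluorescence 485/525 nm; Read-out: fibronectin deposition inhibition.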
PDI turbidity = inhibitors of human PDI, primary screen, biochemical, turbidity, single point, plate reader; Protein disulfide-isomerase (Homo sapiens), P07237; PDI insulin aggregation turbidity, A650, 90 min; inhibition, % at 10 µM; 350,000 tested, 0.052% active; AID 588391, 2011;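 active means mean inhibition across replicates of 30% or more, whatever share of single replicates reach that level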
ERp5 block = inhibitors of ERp5-driven insulin aggregation, primary screen, biochemical, turbidity, absorbance 650 nm, single point; Protein disulfide-isomerase A6 (Homo sapiens), Q15084; 90 min; inhibition, % at 9.99 µM; 350,000 tested, 0.05% active;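 active means mean replicate inhibition above about 25%, with every replicate also reaching it, limit read from the data, passing the limit was not always enough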
Target sequence (Q15084 whole entry, looked up): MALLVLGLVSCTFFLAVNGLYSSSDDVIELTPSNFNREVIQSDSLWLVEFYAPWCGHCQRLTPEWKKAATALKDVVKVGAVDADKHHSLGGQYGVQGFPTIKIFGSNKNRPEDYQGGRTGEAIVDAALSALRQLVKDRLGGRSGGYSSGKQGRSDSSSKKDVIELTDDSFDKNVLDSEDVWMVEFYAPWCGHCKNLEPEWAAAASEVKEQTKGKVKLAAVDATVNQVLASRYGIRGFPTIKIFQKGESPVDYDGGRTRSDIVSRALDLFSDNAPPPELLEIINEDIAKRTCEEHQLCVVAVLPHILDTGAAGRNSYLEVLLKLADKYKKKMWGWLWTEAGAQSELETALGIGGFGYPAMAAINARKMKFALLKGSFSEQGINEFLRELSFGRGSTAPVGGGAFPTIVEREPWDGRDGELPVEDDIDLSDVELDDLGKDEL
PvdQ inh = P. aeruginosa PvdQ acylase inhibitors, primary screen, biochemical, fluorescence, plate reader and imaging, single point; PvdQ acylase [Pseudomonas aeruginosa LESB58]; 340,000 tested, 0.063% active; purified PvdQ acylase; inhibition, % at 10 µM; in the data active means inhibition above about 30%, passing the limit was not always enough;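 further: 0% = vehicle neutral wells and 100% = reference inhibitor wells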
rRNA inh HTS = reduced GFP signal of wild-type E. coli, primary screen, bacterial rRNA inhibitor project, GFP/RFP fluorescence, OD600, single point | E. coli WT GFP vs humanized-ribosome RFP mutants, 24 h; active compounds read low; DMSO median 0, no signal -100 | GFP signal change (wild-type ribosome), % (test concentration not listed) | 350,000 tested, 1.6% active | AID 720706, 2013;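 active means significant combined selectivity score with lowered wild-type GFP, culture density cut under 30%, mutant RFP and density less affected; inactive means any of these conditions unmet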
Env fusion inh = inhibitors of HIV-1 Env-driven cell-cell fusion, primary screen, HeLa-JRFL effector, CEM21 target cells, luciferase | inhibition, % at 12.3 µM | 360,000 tested, 1.1% active;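 active means mean replicate inhibition score of at least 50 and every replicate individually at or above 50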;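 further: 0% = plate neutral controls and 100% = maraviroc near 300 nM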
Numbers without * were called inactive; ? = inconclusive; . = no result shown; [ ] = remark or other dose.

SMILES | FN deposit inh | PDI turbidity | ERp5 block | PvdQ inh | rRNA inh HTS | Env fusion inh
COc1ccc(NC(=S)Nc2ncccc2C)cc1OC | -5 | -2 | -6 | 3 | -11 | -31
O=C(Nc1ccccc1F)N[C@H]1C=C[C@H](CC(=O)N2CCCCC2)O[C@@H]1CO | -2 | . | 0 | . | 2 | -7[16.7 µM]
Cc1cc(Cl)ccc1NNC(=O)CCc1ccccc1 | 9 | -2 | -1 | -15 | -29* | 3
CCC(O)(CC)C(=O)NN(C(=O)CCl)c1ccccc1 | 6 | 9 | 3 | -4 | 13 | 61*
O=C(O)c1ccc(N/N=C/c2ccc(-c3cccc(Cl)c3)o2)cc1 | 0 | 6 | 0 | -13 | -39* | -132
C[C@@]12CC(=O)NC1N(C(=O)c1cccc(C(F)(F)F)c1)C(c1ccccc1O)C2 (some centres not stated) | 9 | 1 | . | -3 | . | 105*
COc1ccc(NC(=O)CSc2ccc(NC(C)=O)cc2)cc1S(=O)(=O)N1CCOCC1 | 3 | 1 | -4 | 8 | -1 | 7
N#C/C(=C\c1ccc(OCc2ccc(C(=O)O)cc2)cc1)C(=O)N1CCOCC1 | -2 | 2 | -1 | 0 | 9 | 65*
Cc1cc(C(=O)COc2ccc(C#N)cc2)c(C)n1C1CC1 | -5 | 5 | 0 | -11 | 6 | 64*
N#C/C(=C/c1ccc(Sc2nc3ccccc3[nH]2)o1)c1cccc(F)c1 | . | 8 | . | 1 | . | 87*
CCCNC(=O)N(C)C[C@H]1Oc2cc(-c3ccccc3F)ccc2S(=O)(=O)N([C@@H](C)CO)C[C@H]1C | 0 | . | 6 | . | -8 | 8[16.7 µM]
O=C(c1ccc2c3c(cccc13)CC2)C1CCCN(C(=O)c2ccc(=O)[nH]c2)C1 (configuration not stated) | -1 | 7 | 1 | 3 | -11 | 21
C[C@@H]1CN([C@@H](C)CO)C(=O)Cc2cc(NC(=O)Cc3ccccc3)ccc2O[C@@H]1CN(C)C(=O)Nc1cccc2ccccc12 | . | . | 6 | . | -1 | -18[16.7 µM]
COc1cccc(N2CCN(c3ccc(S(=O)(=O)N4CCN(C)CC4)cc3[N+](=O)[O-])CC2)c1 | 4 | 7 | -2 | -7 | -23* | 16
O=C(CN1C(=O)NC2(CCc3ccccc32)C1=O)c1ccc(Br)cc1 (configuration not stated) | 2 | -7 | 0 | 16 | -24 | -8
COc1ccc(C(=O)Nc2ccc3c(c2)C(=O)N(C)C[C@H](OC)[C@@H](C)CN[C@@H](C)CO3)cc1 | 1 | . | -1 | . | 0 | 9[16.7 µM]
O=[N+]([O-])c1ccc(/C=N/N2CCN(Cc3ccccc3)CC2)cc1 | 0 | 4 | 2 | -3 | -16* | 1
CC(=O)c1c(O)cc2c3c1OC(C)(C)C1CCC(C)(CC31)O2 (configuration not stated) | -5 | -6 | 11 | . | -7 | 69*
O=C(CN1C(=O)NC2(CCc3ccccc32)C1=O)Nc1cccc(Cl)c1 (configuration not stated) | 1 | 7 | -1 | -12 | -30* | -222
CO[C@@H]1CN(C)C(=O)c2ccc(NC(=O)C3CCCC3)cc2OC[C@@H](C)N(S(=O)(=O)c2ccc(Cl)cc2)C[C@H]1C | . | . | 7 | . | . | -7[16.7 µM]
CO[C@H](CN(C)S(=O)(=O)c1cccc(Cl)c1)[C@H](C)CN([C@H](C)CO)S(=O)(=O)c1ccc(Cl)cc1 | -3 | . | 0 | . | 3 | 45[16.7 µM]
C[C@@H]1CN([C@H](C)CO)S(=O)(=O)c2ccc(C3=CCCC3)cc2O[C@@H]1CN(C)S(=O)(=O)c1cn(C)cn1 | 1 | . | -3 | . | -1 | -4[16.7 µM]
O=C(Nc1ccccc1)Nc1nc(-c2ccc(Cl)cc2)cs1 | -4 | -4 | 3 | 13 | -18* | .
O=c1c(Cc2c(F)cccc2Cl)c(O)ccn1C1CC1 | 1 | 3 | -3 | -4 | -31* | -13
COc1ccc(Cl)cc1NC(=O)N1CCN(c2ccccc2OC)CC1 | 10 | 0 | -1 | -14 | -30* | 3
SMILES | FN deposit inh | PDI turbidity | ERp5 block | PvdQ inh | rRNA inh HTS | Env fusion inh
C[C@@H]1CN([C@H](C)CO)C(=O)c2cccc(NC(=O)C3CCOCC3)c2O[C@@H]1CN(C)C(=O)NC1CCCCC1 | -4 | . | 2 | . | 5 | -19[16.7 µM]
O=C(C[C@H]1C[C@@H]2c3cc(NC(=O)C4CCC4)ccc3O[C@@H]2[C@@H](CO)O1)NCc1ccc2c(c1)OCO2 | -1 | . | 0 | . | -5 | 86*[16.7 µM]
COc1ccc(/C=C/C(=O)c2ccc([N+](=O)[O-])o2)cc1 | -4 | 4 | 2 | -9 | 1 | -444
C[C@@H]1CN([C@H](C)CO)C(=O)c2cc(NC(=O)C3CC3)ccc2O[C@@H]1CN(C)Cc1ccc(-c2ccccc2)cc1 | . | . | -1 | . | 3 | .
O=C(O)c1ccccc1C(=O)NCc1c(Cl)cccc1Sc1ccc(Cl)cc1 | -3 | 13 | -1 | 27 | -29* | 19
CC1=CC(C)(C)N2C(=O)C3(SCC(=O)N3c3ccc(F)cc3)c3cc(C)cc1c32 (configuration not stated) | -1 | 7 | . | -13 | . | 72*
CCN(CC)c1ccc(/C=N/N2C(C)CCCC2C)c(O)c1 (configuration not stated) | 4 | 0 | -7 | -6 | 6 | 73*
CN1CCN(C(=O)C[C@@H]2CC[C@@H]3[C@H](COC[C@H](O)CN3C(=O)Nc3cc(Cl)cc(Cl)c3)O2)CC1 | 13 | . | 4 | . | -40 | .
CC[C@@H](C)[C@H](CNC)NC[C@@H](Cc1cccc2ccccc12)NCCc1cccc(C(F)(F)F)c1 | 6 | 4 | 2 | 2 | -59 | ?
CO[C@@H]1CN(C)C(=O)c2ccc(NC(=O)C3CCOCC3)cc2OC[C@H](C)N(C)C[C@@H]1C | -9 | . | . | . | 2 | -3[16.7 µM]
O=C(C[C@@H]1C=C[C@@H](NS(=O)(=O)c2ccccc2)[C@H](CO)O1)N1CCC(Cc2ccccc2)CC1 | . | . | 2 | . | 2 | .
C[C@@H](NC(=O)C[C@H]1CC[C@H](NC(=O)C2CCC2)[C@H](CO)O1)c1ccccc1 | . | . | -2 | . | -1 | 1[16.7 µM]
O=[N+]([O-])c1ccc(N2CCN(c3ccccc3)CC2)nc1 | -1 | -1 | 0 | 1 | 6 | -6
Cc1noc(C)c1S(=O)(=O)Nc1ccc2c(c1)CC(=O)N([C@H](C)CO)C[C@@H](C)[C@@H](CN(C)Cc1ccc(-c3ccccc3)cc1)O2 | . | . | 4 | . | -1 | 4[16.7 µM]
Cc1ccc(OCC(=O)c2cc(C)n(-c3ccccc3)c2C)c([N+](=O)[O-])n1 | -13 | 12 | . | 2 | . | 67*
N#CC1=C(Nc2ccccc2Cl)SC(c2ccccc2O)NC1=O (configuration not stated) | 2 | -1 | 0 | -1 | -27* | -17
CO[C@H]1CN(C)C(=O)c2cc(NS(C)(=O)=O)ccc2OC[C@@H](C)N(CC2CCOCC2)C[C@@H]1C | -1 | . | 3 | . | -3 | -5[16.7 µM]

Bioassay records: PubChem BioAssay, Broad Institute
